The subject of one test is Vero. Nature of the test: Cytotoxicity against Chlorocebus aethiops (African green monkey) Vero cells after 48 hr by neutral red assay. It counts as cell-based, Chlorocebus sabaeus.
The test system of test [1] is Plasmodium falciparum. Nature of the test: Antimalarial activity against chloroquine-resistant Plasmodium falciparum W2 after 72 hr by plasmodial LDH assay. It counts as functional, organism-based. Summed up:
(§1)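 Compounds dissolved in DMSO (2 mg/ml stock), serially diluted. Culture at 2% parasitemia and 2% hematocrit in RPMI 1640 with 10% human serum and 60 μg/ml amikacin, under 90% N2/5% O2/5% CO2, 37°C for 72 h. LDH read-out: Malstat reagent 30 min, then NBT/PES 1 h in dark, acetic acid stop, absorbance 650 nm. IC50 from dose–response curves. Chloroquine positive control; 0.25% DMSO vehicle.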

For test [2], the system named is Plasmodium falciparum. Kind of test: Antimalarial activity against chloroquine-sensitive Plasmodium falciparum D6 after 72 hr by plasmodial LDH assay. It counts as functional, organism-based. Summed up:
as §1

A further test deals with Leishmania donovani. Kind of test: Antileishmanial activity against promastigote form of Leishmania donovani after 48 hr by alamar blue assay. It counts as functional, organism-based. The method, boiled down: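 A 3-day-old promastigote culture grown in RPMI 1640 with 10% FCS at 26°C was diluted to 5 × 10^5/ml. Drug dilutions were made directly in the cell suspension, then incubated 48 h at 26°C. Growth was read by Alamar blue fluorescence (ex 544/em 590 nm). IC50 came from dose–response curves, with pentamidine and amphotericin B as standards.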
For orientation: Resazurin is reduced to fluorescent resorufin, in cell work by metabolically active cells.

The test system of test [3] is Staphylococcus aureus. Kind of test: Antibacterial activity against Staphylococcus aureus ATCC 29213 at 20 ug/ml. It counts as functional, organism-based.
Test [4] has as its system Pichia kudriavzevii. Kind of test: Antifungal activity against Pichia kudriavzevii ATCC 6258 at 20 ug/ml. It counts as functional, organism-based.
Test [5] has as its system Cryptococcus neoformans. Nature of the test: Antifungal activity against Cryptococcus neoformans ATCC 90113 at 20 ug/ml. It counts as functional, organism-based.
The subject of another test is Aspergillus fumigatus. Nature of the test: Antifungal activity against Aspergillus fumigatus ATCC 204305. It counts as functional, organism-based.
In the next test the test system is Candida albicans. Nature of the test: Antifungal activity against Candida albicans ATCC 90028. The class given is functional, organism-based.
Test [6] concerns Mycobacterium intracellulare. Nature of the test: Antibacterial activity against Mycobacterium intracellulare ATCC 23068. It counts as functional, organism-based.
A further test deals with Pseudomonas aeruginosa. Kind of test: Antibacterial activity against Pseudomonas aeruginosa ATCC 27853. It counts as functional, organism-based.
The next test relates to Escherichia coli. Nature of the test: Antibacterial activity against Escherichia coli ATCC 35218. The class given is functional, organism-based.
For test [7], the system named is Staphylococcus aureus. Kind of test: Antibacterial activity against methicillin-resistant Staphylococcus aureus ATCC 33591. The class given is functional, organism-based.
In test [8] the test system is Nakaseomyces glabratus. Kind of test: Antifungal activity against Candida glabrata ATCC 90030. The class given is functional, organism-based.
Test [9] relates to Staphylococcus aureus. Nature of the test: Antibacterial activity against Staphylococcus aureus ATCC 29213. The class given is functional, organism-based.
Test [10] concerns Cryptococcus neoformans. Nature of the test: Antifungal activity against Cryptococcus neoformans ATCC 90113. The class given is functional, organism-based.
Test [11] has as its system Staphylococcus aureus. Nature of the test: Antibacterial activity against methicillin-resistant Staphylococcus aureus ATCC 33591 at 20 ug/ml. It counts as functional, organism-based.
Test [12] has as its system Nakaseomyces glabratus. Kind of test: Antifungal activity against Candida glabrata ATCC 90030 at 20 ug/ml. The class given is functional, organism-based.
In test [13] the test system is Pichia kudriavzevii. Nature of the test: Antifungal activity against Pichia kudriavzevii ATCC 6258. It counts as functional, organism-based.
The mark [14] stands for this setting: Plasmodium falciparum, W2, 72 h, read-out: IC50.
[15] abbreviates: Plasmodium falciparum, D6, 72 h, read-out: IC50.
Setting [16] is: Leishmania donovani, 48 h, read-out: IC50.

Structures are written as SMILES. ≈ marks a conversion by molar mass, not a printed value. Calls of active or inactive are those of the source. The calls are words filed in the database; no cut-off is given here.

Broadly, the IC50 is the point on the concentration scale where inhibition reaches its midpoint. As to `CCCCC/C=C/c1c(O)cc(CC=C(C)C)c(O)c1CO`, the IC50 entry is “Non-toxic” in the test with Vero; 2.8 µg/mL (≈ 9.2 µM) in the test with Plasmodium falciparum [1] (setting [14]); 3 µg/mL (≈ 9.85 µM) in the test on Plasmodium falciparum [2] (setting [15]); 19 µg/mL (≈ 62.4 µM) in the test with Leishmania donovani (setting [16]); 12 µg/mL (≈ 39.3 µM) with Staphylococcus aureus [7]; 7.17 µg/mL (≈ 23.6 µM) in the test with Nakaseomyces glabratus [8]. Also, the result (in the test on Staphylococcus aureus [3]; in the test with Pichia kudriavzevii [4]; in the test with Cryptococcus neoformans [5]; in the test with Aspergillus fumigatus; in the test on Candida albicans; in test [6]) was inactive. Besides, the result in the test on Pseudomonas aeruginosa and in the test with Escherichia coli was inactive.
`CCC/C=C/c1cc2c(C=O)c(O)c(CC=C(C)C)cc2o1`: the IC50 result in the test with Vero is “Non-toxic”; in the test on Plasmodium falciparum [1] (setting [14]), 2.8 µg/mL (≈ 9.38 µM); in the test on Plasmodium falciparum [2] (setting [15]), 3 µg/mL (≈ 10.1 µM); with Staphylococcus aureus [7] it was 5.4 µg/mL (≈ 18.1 µM); in the test with Staphylococcus aureus [9] it was 7.75 µg/mL (≈ 26 µM); in the test with Cryptococcus neoformans [10] it was 5.31 µg/mL (≈ 17.8 µM). In addition, half-maximal inhibition in the test on Nakaseomyces glabratus [8] (IC50) was put at 1.13 µg/mL (≈ 3.79 µM). Also, the result (in the test with Pichia kudriavzevii [4]; in the test on Aspergillus fumigatus; in the test with Candida albicans; in [6]; in the test with Pseudomonas aeruginosa; with Escherichia coli) was inactive.
Take `Cc1c(O)cc(O)c2c1COC2=O` [5,7-DIHYDROXY-4-METHYLPHTHALIDE]: the IC50 entry in the test with Vero was “Non-toxic”; in the test on Plasmodium falciparum [1], “Not Active”; with Plasmodium falciparum [2], “Not Active”; in the test on Leishmania donovani, “Not Active”; in the test on Cryptococcus neoformans [10] it was 18.1 µg/mL (≈ 100 µM). The result in the test on Staphylococcus aureus [11], with Staphylococcus aureus [3], in the test on Pichia kudriavzevii [4], in the test with Nakaseomyces glabratus [12], in the test on Aspergillus fumigatus and in the test with Candida albicans was inactive. Besides, the result (in [6]; in the test on Pseudomonas aeruginosa; in the test on Escherichia coli) was inactive.
For `C[C@@H]1[C@H](O)[C@@H](C)/C=C/C=C/C=C/C=C/C=C/C=C/C=C/[C@H](O[C@@H]2O[C@H](C)[C@@H](O)[C@H](N)[C@@H]2O)C[C@@H]2O[C@](O)(C[C@@H](O)C[C@@H](O)[C@H](O)CC[C@@H](O)C[C@@H](O)CC(=O)O[C@H]1C)C[C@H](O)[C@H]2C(=O)O` [AMPHOTERICIN B], the IC50 in the test on Cryptococcus neoformans [10] was determined as 1.23 µg/mL (≈ 1.33 µM); in the test on Pichia kudriavzevii [13], 0.36 µg/mL (≈ 0.39 µM); in the test with Nakaseomyces glabratus [8] it was 0.32 µg/mL (≈ 0.346 µM).
Consider `C/C=C/C=C/C=C/c1c(O)cc(CC=C(C)C)c(O)c1C=O` [AUROGLAUCIN], for which the IC50 entry with Vero was “Non-toxic”; with Leishmania donovani (setting [16]) it was 7.5 µg/mL (≈ 25.1 µM); in the test with Pichia kudriavzevii [13] it was 10.9 µg/mL (≈ 36.6 µM); with Nakaseomyces glabratus [8], 7.33 µg/mL (≈ 24.6 µM). The result (in the test on Staphylococcus aureus [11]; with Staphylococcus aureus [3]; in the test on Cryptococcus neoformans [5]; in the test with Aspergillus fumigatus; in the test on Candida albicans; in test [6]) was inactive. Further, the result in the test on Pseudomonas aeruginosa and in the test with Escherichia coli was inactive.
Turning to `CCC/C=C/C=C/c1c(O)cc(CC=C(C)C)c(O)c1C=O` [DIHYDROAUROGLAUCIN], the IC50 entry with Vero is “Non-toxic”; with Plasmodium falciparum [1] it was “Not Active”; in the test with Plasmodium falciparum [2], “Not Active”; in the test with Leishmania donovani (setting [16]), 20 µg/mL (≈ 66.6 µM); in the test with Nakaseomyces glabratus [8], 2.39 µg/mL (≈ 7.96 µM). Besides, the outcome in the test with Staphylococcus aureus [11], with Staphylococcus aureus [3], with Pichia kudriavzevii [4], with Cryptococcus neoformans [5], in the test on Aspergillus fumigatus and in the test on Candida albicans was inactive. Also, the outcome (in test [6]; in the test with Pseudomonas aeruginosa; in the test with Escherichia coli) was inactive.
For the compound `C=CC(C)(C)c1[nH]c2c(CC=C(C)C)cc(CC=C(C)C)cc2c1C[C@@H]1NC(=O)[C@H](C)NC1=O` [ECHINULIN], the IC50 result was “Non-toxic” in the test on Vero, “Not Active” with Plasmodium falciparum [1], “Not Active” in the test with Plasmodium falciparum [2] and “Not Active” with Leishmania donovani. Further, the outcome with Staphylococcus aureus [11], in the test with Staphylococcus aureus [3], in the test with Pichia kudriavzevii [4], with Cryptococcus neoformans [5], in the test on Nakaseomyces glabratus [12] and in the test with Aspergillus fumigatus was inactive. Also, the result (in the test on Candida albicans; in test [6]; in the test on Pseudomonas aeruginosa; with Escherichia coli) was inactive.
As to `CCCCCCCc1c(O)cc(CC=C(C)C)c(O)c1C=O` [FLAVOGLAUCIN], the IC50 result is “Non-toxic” in the test on Vero; 3 µg/mL (≈ 9.85 µM) in the test on Plasmodium falciparum [2] (setting [15]); 23 µg/mL (≈ 75.6 µM) with Leishmania donovani (setting [16]); 10.4 µg/mL (≈ 34.2 µM) with Staphylococcus aureus [7]; 14.3 µg/mL (≈ 47 µM) in the test with Staphylococcus aureus [9]. Also, the result (in the test with Pichia kudriavzevii [4]; in the test on Cryptococcus neoformans [5]; in the test with Nakaseomyces glabratus [12]; with Aspergillus fumigatus; with Candida albicans; in [6]) was inactive. In addition, the outcome in the test on Pseudomonas aeruginosa and in the test on Escherichia coli was inactive.
For the compound `CCCCC/C=C/c1c(O)cc(CC=C(C)C)c(O)c1C=O` [TETRAHYDROAUROGLAUCIN], the IC50 entry in the test with Vero is “Non-toxic”; in the test with Plasmodium falciparum [1] (setting [14]) it was 2.3 µg/mL (≈ 7.61 µM); in the test on Plasmodium falciparum [2] (setting [15]), 2.8 µg/mL (≈ 9.26 µM); with Leishmania donovani (setting [16]), 22 µg/mL (≈ 72.7 µM); in the test with Staphylococcus aureus [9], 13.5 µg/mL (≈ 44.7 µM); in the test with Nakaseomyces glabratus [8] it was 6.15 µg/mL (≈ 20.3 µM). The outcome (with Staphylococcus aureus [11]; with Pichia kudriavzevii [4]; in the test with Cryptococcus neoformans [5]; in the test on Aspergillus fumigatus; in the test on Candida albicans; in test [6]) was inactive. The result with Pseudomonas aeruginosa and with Escherichia coli was inactive.

Source of the values: ChEMBL document CHEMBL3046871, “Antimicrobial and antiprotozoal activities of secondary metabolites from the fungus Eurotium repens” (Med Chem Res, 2012).
